Active and inactive are the calls of the source. The calls are words filed in the database; no cut-off is given here.
Columns and labels:
Rattus norvegicus [1] = assay: Anticonvulsant activity in albino Sprague-Dawley rat assessed as protection against maximal electroshock-induced seizures at 75 mg/kg, po after 15 mins; type: functional
In short: (§1)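 Adult male Sprague-Dawley albino rats (100-150 g) dosed orally with compound suspended in 0.5% methylcellulose (0.04 mL per 10 g). Maximal electroshock challenge at the stated time. Protection is scored in 25% steps as the fraction of animals protected, with neurotoxicity recorded in parallel.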

Rattus norvegicus [2] = assay: Anticonvulsant activity in albino Sprague-Dawley rat assessed as protection against maximal electroshock-induced seizures at 75 mg/kg, po after 30 mins; type: functional; in short: as §1
Mus musculus [3] = assay: Anticonvulsant activity in CF1 albino mouse assessed as protection against scMet-induced seizures at 300 mg/kg, ip after 4 hrs; type: functional, organism-based; set-up: dose 300 mg/kg
In short: (§2)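 Adult male CF no. 1 albino mice (18-25 g) dosed intraperitoneally with compound suspended in 0.5% methylcellulose (0.01 mL/g). Convulsant challenge given subcutaneously as a 0.85% pentylenetetrazol solution in 0.9% saline. Read-out is animals protected over animals tested, with neurotoxicity scored in parallel.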

Mus musculus [4] = assay: Neurotoxicity in CF1 albino mouse at 300 mg/kg, ip after 4 hrs; type: toxicity, organism-based; set-up: dose 300 mg/kg, route intraperitoneal; conditions: in vivo
In short: (§3)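 Male CF no. 1 albino mice (18-25 g) received a single ip dose as a suspension in 0.5% methylcellulose. The read-out was the number of animals showing neurotoxicity (minimal motor impairment) over the number tested.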

Rattus norvegicus [5] = assay: Anticonvulsant activity in albino Sprague-Dawley rat assessed as protection against maximal electroshock-induced seizures at 75 mg/kg, po after 2 hrs; type: functional, organism-based; set-up: dose 75 mg/kg; in short: as §1
Rattus norvegicus [6] = assay: Anticonvulsant activity in albino Sprague-Dawley rat assessed as protection against scMet-induced seizures at 75 mg/kg, po after 4 hrs; type: functional, organism-based; set-up: dose 75 mg/kg
In short: (§4)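 Male Sprague-Dawley albino rats (100-150 g) were given the compound orally as a suspension in 0.5% methylcellulose. Seizures were induced by subcutaneous pentylenetetrazol, dissolved in 0.9% saline as a 2.82% solution. The read-out was animals protected over animals tested.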

Mus musculus [7] = assay: Anticonvulsant activity in CF1 albino mouse assessed as protection against maximal electroshock-induced seizures at 300 mg/kg, ip after 0.5 hrs; type: functional, organism-based; set-up: dose 300 mg/kg
In short: (§5)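 Adult male CF no. 1 albino mice (18-25 g). Test compound suspended in 0.5% methylcellulose and given intraperitoneally at 0.01 mL/g body weight. Maximal electroshock challenge at the stated time. Read-out is the number of animals protected over the number tested; neurotoxicity is scored in parallel.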

Rattus norvegicus [8] = assay: Neurotoxicity in albino Sprague-Dawley rat assessed as animal exhibiting toxicity at 75 mg/kg, po; type: organism-based; set-up: dose 75 mg/kg, route oral; conditions: in vivo
In short: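 Neurotoxicity was scored in male Sprague-Dawley albino rats (100-150 g) dosed orally with a suspension in 0.5% methylcellulose. The read-out was the fraction of animals showing neurotoxicity (minimal motor impairment).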

Rattus norvegicus [9] = assay: Anticonvulsant activity in albino Sprague-Dawley rat assessed as protection against scMet-induced seizures at 75 mg/kg, po after 30 mins; type: functional, organism-based; set-up: dose 75 mg/kg; in short: as §4
Mus musculus [10] = assay: Anticonvulsant activity in CF1 albino mouse assessed as protection against maximal electroshock-induced seizures at 100 mg/kg, ip after 4 hrs; type: functional, organism-based; set-up: dose 100 mg/kg; in short: as §5
Mus musculus [11] = assay: Neurotoxicity in CF1 albino mouse at 30 mg/kg, ip after 0.5 hrs; type: toxicity, organism-based; set-up: dose 30 mg/kg, route intraperitoneal; conditions: in vivo; in short: as §3
Mus musculus [12] = assay: Anticonvulsant activity in CF1 albino mouse assessed as protection against scMet-induced seizures at 30 mg/kg, ip after 0.5 hrs; type: functional, organism-based; set-up: dose 30 mg/kg; in short: as §2
Mus musculus [13] = assay: Anticonvulsant activity in CF1 albino mouse assessed as protection against scMet-induced seizures at 100 mg/kg, ip after 0.5 hrs; type: functional, organism-based; set-up: dose 100 mg/kg; in short: as §2
Rattus norvegicus [14] = assay: Anticonvulsant activity in albino Sprague-Dawley rat assessed as protection against scMet-induced seizures at 75 mg/kg, po after 15 mins; type: functional, organism-based; set-up: dose 75 mg/kg; in short: as §4
Mus musculus [15] = assay: Neurotoxicity in CF1 albino mouse at 30 mg/kg, ip after 4 hrs; type: toxicity, organism-based; set-up: dose 30 mg/kg, route intraperitoneal; conditions: in vivo; in short: as §3
Mus musculus [16] = assay: Anticonvulsant activity in CF1 albino mouse assessed as protection against scMet-induced seizures at 30 mg/kg, ip after 4 hrs; type: functional, organism-based; set-up: dose 30 mg/kg; in short: as §2
Rattus norvegicus [17] = assay: Anticonvulsant activity in albino Sprague-Dawley rat assessed as protection against scMet-induced seizures at 75 mg/kg, po after 2 hrs; type: functional; in short: as §4
Rattus norvegicus [18] = assay: Anticonvulsant activity in albino Sprague-Dawley rat assessed as protection against scMet-induced seizures at 75 mg/kg, po after 1 hr; type: functional, organism-based; set-up: dose 75 mg/kg; in short: as §4
Mus musculus [19] = assay: Anticonvulsant activity in CF1 albino mouse assessed as protection against scMet-induced seizures at 300 mg/kg, ip after 0.5 hrs; type: functional, organism-based; set-up: dose 300 mg/kg; in short: as §2
Mus musculus [20] = assay: Anticonvulsant activity in CF1 albino mouse assessed as protection against maximal electroshock-induced seizures at 300 mg/kg, ip after 4 hrs; type: functional, organism-based; set-up: dose 300 mg/kg; in short: as §5
Mus musculus [21] = assay: Anticonvulsant activity in CF1 albino mouse assessed as protection against maximal electroshock-induced seizures at 30 mg/kg, ip after 4 hrs; type: functional, organism-based; set-up: dose 30 mg/kg; in short: as §5
Rattus norvegicus [22] = assay: Anticonvulsant activity in albino Sprague-Dawley rat assessed as protection against maximal electroshock-induced seizures at 75 mg/kg, po after 4 hrs; type: functional; in short: as §1
Mus musculus [23] = assay: Anticonvulsant activity in CF1 albino mouse assessed as protection against scMet-induced seizures at 100 mg/kg, ip after 4 hrs; type: functional, organism-based; set-up: dose 100 mg/kg; in short: as §2
Mus musculus [24] = assay: Anticonvulsant activity in CF1 albino mouse assessed as protection against maximal electroshock-induced seizures at 30 mg/kg, ip after 0.5 hrs; type: functional, organism-based; set-up: dose 30 mg/kg; in short: as §5
Rattus norvegicus [25] = assay: Anticonvulsant activity in albino Sprague-Dawley rat assessed as protection against maximal electroshock-induced seizures at 75 mg/kg, po after 1 hr; type: functional, organism-based; set-up: dose 75 mg/kg; in short: as §1
Mus musculus [26] = assay: Anticonvulsant activity in CF1 albino mouse assessed as protection against maximal electroshock-induced seizures at 100 mg/kg, ip after 0.5 hrs; type: functional, organism-based; set-up: dose 100 mg/kg; in short: as §5
Mus musculus [27] = assay: Neurotoxicity in CF1 albino mouse at 300 mg/kg, ip after 0.5 hrs; type: toxicity, organism-based; set-up: dose 300 mg/kg, route intraperitoneal; conditions: in vivo; in short: as §3
Rattus norvegicus [28] = assay: Anticonvulsant activity in albino Sprague-Dawley rat assessed as protection against maximal electroshock-induced seizures at 30 mg/kg, po after 15 mins; type: functional, organism-based; set-up: dose 30 mg/kg; in short: as §1
Rattus norvegicus [29] = assay: Anticonvulsant activity in albino Sprague-Dawley rat assessed as protection against maximal electroshock-induced seizures at 30 mg/kg, po after 4 hrs; type: functional, organism-based; set-up: dose 30 mg/kg; in short: as §1
Rattus norvegicus [30] = assay: Anticonvulsant activity in albino Sprague-Dawley rat assessed as protection against scMet-induced seizures at 30 mg/kg, po after 2 hrs; type: functional; in short: as §4
Rattus norvegicus [31] = assay: Anticonvulsant activity in albino Sprague-Dawley rat assessed as protection against maximal electroshock-induced seizures at 30 mg/kg, po after 1 hr; type: functional, organism-based; set-up: dose 30 mg/kg; in short: as §1
Rattus norvegicus [32] = assay: Anticonvulsant activity in albino Sprague-Dawley rat assessed as protection against maximal electroshock-induced seizures at 30 mg/kg, po after 30 mins; type: functional, organism-based; set-up: dose 30 mg/kg; in short: as §1
Rattus norvegicus [33] = assay: Anticonvulsant activity in albino Sprague-Dawley rat assessed as protection against scMet-induced seizures at 30 mg/kg, po after 15 mins; type: functional; in short: as §4
Mus musculus [34] = assay: Neurotoxicity in CF1 albino mouse at 100 mg/kg, ip after 0.5 hrs; type: toxicity, organism-based; set-up: dose 100 mg/kg, route intraperitoneal; conditions: in vivo; in short: as §3
Rattus norvegicus [35] = assay: Anticonvulsant activity in albino Sprague-Dawley rat assessed as protection against maximal electroshock-induced seizures at 30 mg/kg, po after 2 hrs; type: functional, organism-based; set-up: dose 30 mg/kg; in short: as §1
Rattus norvegicus [36] = assay: Anticonvulsant activity in albino Sprague-Dawley rat assessed as protection against scMet-induced seizures at 30 mg/kg, po after 1 hr; type: functional
In short: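 Oral dosing of male Sprague-Dawley rats (100-150 g) with compound in 0.5% methylcellulose. Convulsant challenge given subcutaneously as a 2.82% pentylenetetrazol solution in 0.9% saline. Groups of about 8 rats per dose. For quantitation, doses spanning 0% to 100% protection were fitted by probit analysis to give ED50 with 95% confidence interval.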

Mus musculus [37] = assay: Neurotoxicity in CF1 albino mouse at 100 mg/kg, ip after 4 hrs; type: toxicity, organism-based; set-up: dose 100 mg/kg, route intraperitoneal; conditions: in vivo; in short: as §3
Rattus norvegicus [38] = assay: Anticonvulsant activity in albino Sprague-Dawley rat assessed as protection against scMet-induced seizures at 30 mg/kg, po after 30 mins; type: functional; in short: as §4
Rattus norvegicus [39] = assay: Anticonvulsant activity in albino Sprague-Dawley rat assessed as protection against scMet-induced seizures at 30 mg/kg, po after 4 hrs; type: functional, organism-based; set-up: dose 30 mg/kg; in short: as §4

| Compound | Activity (Mus musculus [3]) | Activity (Mus musculus [4]) | Activity (Mus musculus [7]) | Activity (Mus musculus [10]) | Activity (Mus musculus [11]) | Activity (Mus musculus [12]) | Activity (Mus musculus [13]) | Activity (Mus musculus [15]) | Activity (Mus musculus [16]) | Activity (Mus musculus [19]) | Activity (Mus musculus [20]) | Activity (Mus musculus [21]) | Activity (Mus musculus [24]) | Activity (Mus musculus [26]) | further results |
| --- | --- | --- | --- | --- | --- | --- | --- | --- | --- | --- | --- | --- | --- | --- | --- |
| CC1(C)C(C)(C)C1(Cl)C(=O)O | Non-toxic | Non-toxic | Non-toxic | Non-toxic | Non-toxic | Non-toxic | Non-toxic | Non-toxic | Non-toxic | Non-toxic | Non-toxic | Non-toxic | Non-toxic | Non-toxic | Activity (Rattus norvegicus [1]): 25%; Activity (Rattus norvegicus [2]): 25%; Activity (Rattus norvegicus [5]): inactive; Activity (Rattus norvegicus [6]): inactive; Activity (Rattus norvegicus [8]): Not Active; Activity (Rattus norvegicus [9]): inactive; Activity (Rattus norvegicus [14]): inactive; Activity (Rattus norvegicus [17]): 25%; Activity (Rattus norvegicus [18]): inactive; Activity (Rattus norvegicus [22]): 25%; Activity (Mus musculus [23]): Non-toxic; Activity (Rattus norvegicus [25]): inactive |
| CC1(C)C(C)(C)C1(F)C(=O)NC(N)=O | Non-toxic | Non-toxic | Non-toxic | Non-toxic | Non-toxic | Non-toxic | Non-toxic | Non-toxic | Non-toxic | Non-toxic | Non-toxic | Non-toxic | Non-toxic | Non-toxic | Activity (Mus musculus [27]): Non-toxic; Activity (Rattus norvegicus [28]): inactive; Activity (Rattus norvegicus [29]): inactive; Activity (Rattus norvegicus [30]): 50%; Activity (Rattus norvegicus [31]): inactive; Activity (Rattus norvegicus [32]): inactive; Activity (Rattus norvegicus [33]): 25%; Activity (Mus musculus [34]): Non-toxic; Activity (Rattus norvegicus [35]): inactive; Activity (Rattus norvegicus [36]): 25%; Activity (Mus musculus [37]): Non-toxic; Activity (Rattus norvegicus [38]): 25%; Activity (Rattus norvegicus [39]): inactive |

— ChEMBL document CHEMBL1153988 (J Med Chem, 2009)
